Columns and labels:
[1] = molecular target: T1, D(2) dopamine receptor (Homo sapiens, UniProt P14416); assay: Displacement of [3H]-Spiperone from human recombinant dopamine D2L receptor expressed in CHO cells at 10 uM relative to control; assay type: cell-based
Summary of the method: (§1)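 Off-target dopamine receptor radioligand binding (D1, D2L, D2S, D3, D5), run as a contract assay. Test compound at a single concentration of 10 µM, reported as % inhibition of specific binding, measured in duplicate.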

[2] = molecular target: T2, D(4) dopamine receptor (Homo sapiens, UniProt P21917); assay: Displacement of [3H]-Spiperone from human recombinant dopamine D4 receptor expressed in CHOK1 cells; assay type: cell-based, CHO-K1
T2 sequence (P21917 whole entry): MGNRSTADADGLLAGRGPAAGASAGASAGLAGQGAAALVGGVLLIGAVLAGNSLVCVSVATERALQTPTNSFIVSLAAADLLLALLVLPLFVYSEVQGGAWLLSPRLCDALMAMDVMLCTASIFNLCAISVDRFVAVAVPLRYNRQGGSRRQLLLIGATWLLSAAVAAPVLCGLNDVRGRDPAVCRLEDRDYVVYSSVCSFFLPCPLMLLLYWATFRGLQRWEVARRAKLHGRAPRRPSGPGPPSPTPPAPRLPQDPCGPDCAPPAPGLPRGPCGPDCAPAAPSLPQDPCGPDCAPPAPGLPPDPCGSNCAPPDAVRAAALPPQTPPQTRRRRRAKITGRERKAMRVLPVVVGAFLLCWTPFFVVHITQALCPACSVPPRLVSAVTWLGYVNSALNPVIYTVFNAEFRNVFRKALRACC
Summary of the method: (§2)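 Radioligand binding at human D4 receptor using [3H]-spiperone, run as a contract assay in duplicate. IC50 and Ki were derived from concentration–response data. Single-point values are % inhibition of specific binding at 10 µM test compound.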

[3] = molecular target: D(1A) dopamine receptor (Homo sapiens, UniProt P21728); assay: Displacement of [3H]-SCH-23390 from human recombinant dopamine D1 receptor expressed in CHO cells at 10 uM relative to control; assay type: cell-based; summary of the method: as §1
[4] = molecular target: D(1B) dopamine receptor (Homo sapiens, UniProt P21918); assay: Displacement of [3H]-SCH-23390 from human recombinant dopamine D5 receptor expressed in CHO cells at 10 uM relative to control; assay type: cell-based; summary of the method: as §1
[5] = molecular target: D(3) dopamine receptor (Homo sapiens, UniProt P35462); assay: Displacement of [3H]-Spiperone from human recombinant dopamine D3 receptor expressed in CHO cells at 10 uM relative to control; assay type: cell-based; summary of the method: as §1
[6] = molecular target: T1, D(2) dopamine receptor; assay: Displacement of [3H]-Spiperone from human recombinant dopamine D2S receptor expressed in CHO cells at 10 uM relative to control; assay type: cell-based; summary of the method: as §1
[7] = molecular target: T3, D(4) dopamine receptor (Homo sapiens) (UniProt P21917); assay: Displacement of [3H]-Spiperone from human recombinant dopamine D4 receptor expressed in CHOK1 cells at 10 uM relative to control; assay type: cell-based; conditions: CHO-K1; summary of the method: as §2
T3 sequence (whole entry): T2 sequence (P21917 whole entry)

[8] = test system: Plasma; assay: Fraction unbound in rat plasma by equilibrium dialysis method; assay type: ADME, cell-free
[9] = Fraction unbound in human plasma by equilibrium dialysis method; assay type: ADME, cell-free

Chain of D(1B) dopamine receptor (P21918 whole entry): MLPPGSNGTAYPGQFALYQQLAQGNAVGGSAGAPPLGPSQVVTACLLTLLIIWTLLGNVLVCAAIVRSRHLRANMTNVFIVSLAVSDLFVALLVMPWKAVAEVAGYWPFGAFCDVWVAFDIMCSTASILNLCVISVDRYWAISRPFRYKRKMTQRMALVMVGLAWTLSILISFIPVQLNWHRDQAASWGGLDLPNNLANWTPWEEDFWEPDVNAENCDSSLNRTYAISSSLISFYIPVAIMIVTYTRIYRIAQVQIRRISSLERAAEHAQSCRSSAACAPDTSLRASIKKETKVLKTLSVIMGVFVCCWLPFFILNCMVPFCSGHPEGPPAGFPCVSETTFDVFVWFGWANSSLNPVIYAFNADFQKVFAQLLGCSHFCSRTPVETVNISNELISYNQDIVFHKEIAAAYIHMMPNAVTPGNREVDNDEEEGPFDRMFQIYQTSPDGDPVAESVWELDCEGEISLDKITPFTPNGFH
Chain of D(1A) dopamine receptor (P21728 whole entry): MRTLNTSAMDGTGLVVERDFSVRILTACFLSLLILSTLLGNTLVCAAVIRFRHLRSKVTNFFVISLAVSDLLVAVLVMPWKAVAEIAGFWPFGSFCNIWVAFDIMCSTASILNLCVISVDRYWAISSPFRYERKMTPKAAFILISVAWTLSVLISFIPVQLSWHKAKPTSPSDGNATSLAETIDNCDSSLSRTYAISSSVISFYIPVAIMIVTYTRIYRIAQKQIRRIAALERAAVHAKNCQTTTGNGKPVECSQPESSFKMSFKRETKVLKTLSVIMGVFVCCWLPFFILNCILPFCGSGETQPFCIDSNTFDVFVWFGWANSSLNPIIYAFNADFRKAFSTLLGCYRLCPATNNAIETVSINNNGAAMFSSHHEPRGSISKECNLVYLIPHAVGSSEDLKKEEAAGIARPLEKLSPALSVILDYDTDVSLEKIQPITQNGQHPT
Chain of D(3) dopamine receptor (P35462 whole entry): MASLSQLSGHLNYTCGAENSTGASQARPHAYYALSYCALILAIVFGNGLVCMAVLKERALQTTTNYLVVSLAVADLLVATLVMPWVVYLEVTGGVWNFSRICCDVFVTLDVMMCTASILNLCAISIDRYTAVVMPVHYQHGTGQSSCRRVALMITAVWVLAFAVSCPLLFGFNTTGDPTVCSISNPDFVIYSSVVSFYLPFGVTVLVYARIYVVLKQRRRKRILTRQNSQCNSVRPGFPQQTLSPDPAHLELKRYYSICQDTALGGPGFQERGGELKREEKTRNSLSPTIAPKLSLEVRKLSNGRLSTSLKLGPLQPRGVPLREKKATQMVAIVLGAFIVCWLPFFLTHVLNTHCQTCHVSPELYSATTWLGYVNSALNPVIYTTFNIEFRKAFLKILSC
T1 sequence (P14416 whole entry): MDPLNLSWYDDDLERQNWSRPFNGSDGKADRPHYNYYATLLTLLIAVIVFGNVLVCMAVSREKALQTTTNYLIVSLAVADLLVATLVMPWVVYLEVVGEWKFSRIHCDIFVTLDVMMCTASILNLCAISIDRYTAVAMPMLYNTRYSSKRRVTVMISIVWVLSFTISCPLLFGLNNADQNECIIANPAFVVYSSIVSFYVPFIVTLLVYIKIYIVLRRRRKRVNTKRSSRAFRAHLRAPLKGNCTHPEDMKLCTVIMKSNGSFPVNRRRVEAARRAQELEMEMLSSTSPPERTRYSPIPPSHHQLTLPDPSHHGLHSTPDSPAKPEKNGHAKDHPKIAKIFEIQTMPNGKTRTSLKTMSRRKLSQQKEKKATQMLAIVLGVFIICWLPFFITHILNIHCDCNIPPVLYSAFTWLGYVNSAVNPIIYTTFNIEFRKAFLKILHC

In the case of Fc1ccc(OC[C@@H]2CN(Cc3ccc(Cl)cc3)CCO2)cc1, the inhibition [1] is reported as 83%, the IC50 [2] is reported as 38 nM and the Ki [2] is reported as 10.4 nM. For the same compound, the inhibition [3] was < 50%, the inhibition [4] was < 50% and the inhibition [5] was 51%. For the same compound, the inhibition [6] was 79%.
With c1ccc(OC[C@@H]2CN(Cc3ccc4ccccc4n3)CCO2)cc1 the IC50 [2] was 1110 nM and the Ki [2] was 310 nM.
For COc1ccc(CN2CCO[C@H](COc3ccc(F)cc3)C2)cc1, the inhibition [1] was 88%, the IC50 [2] was 47 nM and the Ki [2] was 13.1 nM. For the same compound, the inhibition [3] was < 50%, the inhibition [4] was < 50% and the inhibition [5] was 76%. It also gave an inhibition [6] of 82%.
COc1ccc(CN2CCO[C@H](COc3ccccc3)C2)cc1OC gave an IC50 [2] of 150 nM and a Ki [2] of 43 nM.
Compound COc1ccc(CN2CCO[C@H](COc3cccc(F)n3)C2)cc1Cl has an IC50 [2] of 260 nM and a Ki [2] of 73 nM.
Compound c1ccc(OC[C@@H]2CN(Cc3ccc4ccccc4c3)CCO2)cc1 has an IC50 [2] of 64 nM and a Ki [2] of 17.8 nM.
In the case of CSc1ccc(CN2CCO[C@H](COc3ccccc3)C2)cc1, the IC50 [2] is reported as 58 nM and the Ki [2] is reported as 16.1 nM.
COc1ccc(CN2CCO[C@H](COc3cccc(C#N)c3)C2)cc1Cl gave an IC50 [2] of 130 nM and a Ki [2] of 36 nM.
For COc1ccc(CN2CCO[C@H](COc3cncnc3)C2)cc1, the inhibition [7] was -4%.
Work on COc1cc(CN2CCO[C@H](COc3cccc(F)c3)C2)ccc1Cl yielded an IC50 [2] of 37 nM, a Ki [2] of 10.1 nM and a Fu [8] of 0.014. For the same compound, the Fu [9] was 0.011 and the inhibition [6] was < 50%.
For c1ccc(OC[C@@H]2CN(Cc3ncn4ccccc34)CCO2)cc1, the IC50 [2] was 130 nM, the Ki [2] was 35 nM and the inhibition [6] was < 50%.
COc1ccc(CN2CCO[C@H](COc3ccccc3)C2)cc1Cl showed an IC50 [2] of 38 nM, a Ki [2] of 10.4 nM and a Fu [8] of 0.019. The Fu [9] was 0.01 and the inhibition [6] was < 50%.
Clc1ccc(CN2CCO[C@H](COc3ncccn3)C2)cc1 gave an inhibition [7] of 31%.
Work on FC(F)(F)Oc1ccc(CN2CCO[C@H](COc3ccccc3)C2)cc1 yielded an IC50 [2] of 180 nM and a Ki [2] of 51 nM.
Fc1ccc2c(CN3CCO[C@H](COc4cccc(F)n4)C3)c[nH]c2c1 showed an IC50 [2] of 76 nM, a Ki [2] of 21 nM and a Fu [8] of 0.015. For the same compound, the Fu [9] was 0.009 and the inhibition [6] was < 50%.
In the case of Cc1ccc(CN2CCO[C@H](COc3ccccc3)C2)cc1C, the IC50 [2] is reported as 45 nM, the Ki [2] is reported as 12.3 nM and the inhibition [6] is reported as < 50%.
In the case of COc1cc(CN2CCO[C@H](COc3ccccn3)C2)ccc1Cl, the inhibition [7] is reported as 34%.
Fc1ccc2c(CN3CCO[C@H](COc4ccccc4)C3)c[nH]c2c1 gave an inhibition [1] of 78%, an IC50 [2] of 18.9 nM and a Ki [2] of 5.2 nM. For the same compound, the Fu [8] was 0.047, the inhibition [3] was < 50% and the inhibition [4] was < 50%. For the same compound, the Fu [9] was 0.017, the inhibition [5] was < 50% and the inhibition [6] was 76%.
Work on Fc1cccc2[nH]cc(CN3CCO[C@H](COc4ccccc4)C3)c12 yielded an IC50 [2] of 3830 nM and a Ki [2] of 1060 nM.
Compound COc1ccc(CN2CCO[C@@H](COc3ccccc3)C2)cc1Cl has an inhibition [7] of 35%.
COc1ccc2[nH]cc(CN3CCO[C@H](COc4ccccc4)C3)c2c1 gave an IC50 [2] of 460 nM and a Ki [2] of 130 nM.
In the case of COc1ccc(CN2CCO[C@H](COc3cccnc3)C2)cc1, the IC50 [2] is reported as 210 nM and the Ki [2] is reported as 59 nM.
In the case of Fc1ccc(CN2CCO[C@H](COc3ccccc3)C2)cc1F, the IC50 [2] is reported as 530 nM and the Ki [2] is reported as 150 nM.
Work on COc1ccc(CN2CCO[C@H](COc3ccccn3)C2)cc1 yielded an inhibition [7] of 57%.
In the case of Clc1ccc(CN2CCO[C@H](COc3cccc(Cl)n3)C2)cc1, the IC50 [2] is reported as 100 nM, the Ki [2] is reported as 29 nM and the Fu [8] is reported as 0.008. For the same compound, the Fu [9] was 0.004.
Work on COc1cccc(OC[C@@H]2CN(Cc3ccc(Cl)cc3)CCO2)c1 yielded an IC50 [2] of 130 nM and a Ki [2] of 36 nM.
In the case of c1ccc(OC[C@@H]2CN(Cc3n[nH]c4ccccc34)CCO2)cc1, the IC50 [2] is reported as 65 nM, the Ki [2] is reported as 18.1 nM and the inhibition [6] is reported as < 50%.
Work on Fc1cc(CN2CCO[C@H](COc3ccccc3)C2)ccc1C(F)(F)F yielded an IC50 [2] of 58 nM, a Ki [2] of 16.2 nM and a Fu [8] of 0.007. The Fu [9] was 0.002.
COc1cc(CN2CCO[C@H](COc3cccc(F)n3)C2)ccc1Cl gave an inhibition [7] of -3%.
Work on COc1ccc2c(CN3CCO[C@H](COc4ccccc4)C3)c[nH]c2c1 yielded an inhibition [1] of 87%, an IC50 [2] of 19.5 nM and a Ki [2] of 5.4 nM. For the same compound, the Fu [8] was 0.075, the inhibition [3] was < 50% and the inhibition [4] was < 50%. The Fu [9] was 0.037, the inhibition [5] was 70% and the inhibition [6] was 82%.
COc1ccc(CN2CCO[C@H](COc3cccc(F)c3)C2)cc1Cl gave an IC50 [2] of 39 nM, a Ki [2] of 10.8 nM and a Fu [8] of 0.013. For the same compound, the Fu [9] was 0.006 and the inhibition [6] was < 50%.
For c1ccc(OC[C@@H]2CN(Cc3cccc4cc[nH]c34)CCO2)cc1, the IC50 [2] was 130 nM and the Ki [2] was 37 nM.
Work on COc1ccc(CN2CCO[C@H](COc3ccccn3)C2)cc1Cl yielded an inhibition [7] of 37%.
Work on COc1cc(CN2CCO[C@H](COc3ccccc3)C2)ccc1F yielded an IC50 [2] of 42 nM and a Ki [2] of 11.6 nM.
c1ccc(OC[C@@H]2CN(Cc3cn4ccccc4n3)CCO2)cc1 showed an IC50 [2] of 590 nM, a Ki [2] of 160 nM and a Fu [8] of 0.215. The Fu [9] was 0.057.
Work on Fc1ccc(CN2CCO[C@H](COc3ccccc3)C2)cc1C(F)(F)F yielded an IC50 [2] of 320 nM and a Ki [2] of 89 nM.
Clc1ccc(CN2CCO[C@H](COc3ccccn3)C2)cc1 showed an IC50 [2] of 2630 nM and a Ki [2] of 730 nM.
COc1cc(CN2CCO[C@H](COc3cccc(C#N)c3)C2)ccc1Cl gave an IC50 [2] of 100 nM and a Ki [2] of 28 nM.
Work on Clc1ccc(CN2CCO[C@H](COc3cccnc3)C2)cc1 yielded an IC50 [2] of 103 nM and a Ki [2] of 47 nM.
With Clc1ccc(CN2CCO[C@H](COc3cncnc3)C2)cc1 the inhibition [7] was 76%.
With Fc1ccc(CN2CCO[C@H](COc3ccccc3)C2)cc1Cl the IC50 [2] was 62 nM and the Ki [2] was 170 nM.
COc1cc(CN2CCO[C@H](COc3ccccc3)C2)ccc1Cl gave an inhibition [1] of 52%, an IC50 [2] of 42 nM and a Ki [2] of 11.6 nM. The Fu [8] was 0.025, the inhibition [3] was < 50% and the inhibition [4] was < 50%. For the same compound, the Fu [9] was 0.01, the inhibition [5] was < 50% and the inhibition [6] was 60%.
Work on COc1ccc(CN2CCO[C@H](COc3ccccc3)C2)cc1 yielded an IC50 [2] of 160 nM and a Ki [2] of 44 nM.
In the case of Fc1cccc(OC[C@@H]2CN(Cc3ccc(Cl)cc3)CCO2)n1, the IC50 [2] is reported as 460 nM and the Ki [2] is reported as 130 nM.
In the case of COc1ccc(OC[C@@H]2CN(Cc3ccc(Cl)cc3)CCO2)cc1, the IC50 [2] is reported as 150 nM and the Ki [2] is reported as 42 nM.
Fc1cc(CN2CCO[C@H](COc3ccccc3)C2)ccc1Cl showed an IC50 [2] of 69 nM, a Ki [2] of 19.1 nM and a Fu [8] of 0.012. For the same compound, the Fu [9] was 0.006.
In the case of COc1ccc(CN2CCO[C@H](COc3ncccn3)C2)cc1, the inhibition [7] is reported as 8%.
With COc1ccc(CN2CCO[C@H](COc3ccc(OC)cc3)C2)cc1 the IC50 [2] was 380 nM and the Ki [2] was 110 nM.
With Clc1ccc2[nH]cc(CN3CCO[C@H](COc4ccccc4)C3)c2c1 the IC50 [2] was 130 nM and the Ki [2] was 37 nM.
Work on FC1(F)Oc2ccc(CN3CCO[C@H](COc4ccccc4)C3)cc2O1 yielded an IC50 [2] of 260 nM and a Ki [2] of 72 nM.
Compound c1ccc(OC[C@@H]2CN(Cc3ccc4[nH]ccc4c3)CCO2)cc1 has an inhibition [1] of 64%, an IC50 [2] of 58 nM and a Ki [2] of 15.9 nM. The Fu [8] was 0.069, the inhibition [3] was < 50% and the inhibition [4] was < 50%. The Fu [9] was 0.035, the inhibition [5] was < 50% and the inhibition [6] was 64%.
With COc1ccc(CN2CCO[C@H](COc3cccc(F)c3)C2)cc1 the IC50 [2] was 92 nM and the Ki [2] was 26 nM.
Clc1ccc(CN2CCO[C@H](COc3ccccc3)C2)cc1Cl showed an IC50 [2] of 97 nM, a Ki [2] of 27 nM and a Fu [8] of 0.006. It also gave a Fu [9] of 0.002.

Reference: ChEMBL document CHEMBL3792377, “Synthesis and characterization of a series of chiral alkoxymethyl morpholine analogs as dopamine receptor 4 (D4R) antagonists” (Bioorg Med Chem Lett, 2016)
